From ChEMBL document CHEMBL3792280, “Design and synthesis of novel quinoxaline derivatives as potential candidates for treatment of multidrug-resistant and latent tuberculosis” (Bioorg Med Chem Lett, 2016) come the findings set out here.

≈ marks a conversion by molar mass, not a printed value.

In data set [1] the test system is J774. Description: Cytotoxicity against mouse J774 cells assessed as cell viability at 10 times lower MIC by MTT assay relative to control. The data set is classed as cell-based.
Data set [2] relates to J774. Description: Cytotoxicity against mouse J774 cells assessed as cell viability at MIC by MTT assay relative to control. The data set is classed as cell-based. A general note: Tetrazolium dyes change colour on reduction, which living cells bring about.
Data set [3] concerns Mycobacterium tuberculosis. Description: Antimicrobial activity against Mycobacterium tuberculosis H37Rv SRI 1345 after 7 days. The data set is classed as functional. The note with it: H37Rv SRI 1345, 168 h. Summed up: (§1)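 MIC in µg/mL, retested on susceptible H37Rv (SRI 1345) in the same panel as single-drug-resistant strains: isoniazid-, rifampin- and ofloxacin-resistant. Percent inhibition recorded at the MIC concentration. Ratio taken as MIC H37Rv / MIC resistant strain.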

Data set [4] concerns Mycobacterium tuberculosis. Description: Antimicrobial activity against Mycobacterium tuberculosis H37Rv ATCC 27294 infected in mouse J774 cells assessed as log reduction in bacterial burden at 10 times lower MIC measured 7 days postinfection relative to control. The data set is classed as functional. Summed up:
(§2)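 Macrophages infected with H37Rv and treated at three concentrations 10-fold apart, chosen from the primary-screen H37Rv data. The middle concentration brackets the reported MIC, with the others ten-fold below and ten-fold above it. Read-out is log-reduction of intracellular bacterial burden.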

Data set [5] deals with Mycobacterium tuberculosis. Kind of data set: Antimicrobial activity against Mycobacterium tuberculosis H37Rv ATCC 27294 infected in mouse J774 cells assessed as growth inhibition at 10 times lower MIC measured 7 days postinfection. It is filed as functional. The method, boiled down: as §2
The subject of data set [6] is Mycobacterium tuberculosis. Kind of data set: Antimicrobial activity against non-replicating Mycobacterium tuberculosis H37Rv SRI 1345 assessed as inhibition of visual growth incubated for 7 days under anaerobic condition by low oxygen recovery assay. The data set is classed as functional. The settings on record: H37Rv SRI 1345, 168 h.
Data set [7] has as its system J774. Kind of data set: Cytotoxicity against mouse J774 cells assessed as cell viability at 10 times MIC by MTT assay relative to control. It is filed as cell-based.
Data set [8] concerns Mycobacterium tuberculosis. Kind of data set: Antimicrobial activity against Mycobacterium tuberculosis H37Rv ATCC 27294 incubated for 7 days by BacTiter-Glo cell viability assay. It is filed as functional, organism-based. The note with it: for MIC: H37Rv ATCC 27294, 168 h; for IC50 / IC90: H37Rv ATCC 27294, BacTiter-Glo, 168 h.
In data set [9] the test system is Mycobacterium tuberculosis. Description: Antimicrobial activity against Mycobacterium tuberculosis H37Rv ATCC 27294 infected in mouse J774 cells assessed as log reduction in bacterial burden at 10 times MIC measured 7 days postinfection relative to control. The data set is classed as functional. Summed up:
as §2

For data set [10], the system named is Mycobacterium tuberculosis. Description: Antimicrobial activity against Mycobacterium tuberculosis H37Rv ATCC 27294 infected in mouse J774 cells assessed as log reduction in bacterial burden at MIC measured 7 days postinfection relative to control. It is filed as functional. The method, boiled down:
as §2

Data set [11] relates to Mycobacterium tuberculosis. Kind of data set: Antimicrobial activity against Mycobacterium tuberculosis H37Rv SRI 1345 assessed as growth inhibition at MIC after 7 days. The data set is classed as functional. The method, boiled down: as §1
Data set [12] has as its system Mycobacterium tuberculosis. Description: Antimicrobial activity against Mycobacterium tuberculosis H37Rv ATCC 27294 infected in mouse J774 cells assessed as log reduction in bacterial burden at 10 times lower MIC measured 7 days postinfection relative to rifampicin. It is filed as functional. Summed up:
as §2

Data set [13] has as its system Mycobacterium tuberculosis. Description: Ratio of MIC for Mycobacterium tuberculosis H37Rv SRI 1345 to MIC for non-replicating Mycobacterium tuberculosis H37Rv SRI 1345. It is filed as functional. Summed up: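 Non-replicating bacilli tested by Low Oxygen Recovery Assay (LORA); ratio computed as MIC H37Rv / LORA MIC.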
Data set [14] deals with Mycobacterium tuberculosis. Kind of data set: Antimicrobial activity against Mycobacterium tuberculosis H37Rv SRI 1345 assessed as inhibition of visual growth after 18 to 24 hrs. It is filed as functional. The settings on record: read-out: MBC99.9.
Data set [15] deals with Mycobacterium tuberculosis. Kind of data set: Ratio of MBC for Mycobacterium tuberculosis H37Rv SRI 1345 to MIC for Mycobacterium tuberculosis H37Rv SRI 1345. It is filed as functional. Summed up:
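MBC read from colony-forming unit counts; ratio computed as MBC / MIC against H37Rv.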

On to `CC(=O)c1c(C(F)(F)F)[n+]([O-])c2cc(F)c(N3CCCCC3)cc2[n+]1[O-]`, for which the values for the Activity with J774 [1], with J774 [2] and with J774 [7] were 83%, 53% and 65%, respectively. The values for the MIC in data set [3], in data set [6] and in data set [8] were 1 µg/mL (≈ 2.68 µM), > 8 µg/mL and 1.6 µM (≈ 0.597 µg/mL), respectively. Also, the results for the “log reduction in bacterial burden” value in data set [4], in [9] and in [10] were 1.74, 2.66 and 1.5, respectively. Further, the “growth inhibition (GI)” value is listed as >90% in [5] and 78% in data set [11]. For the same compound, the IC50 (as a rule, the midpoint of a concentration-inhibition curve) in data set [8] was found to be 1000 nM. Besides, it took 1500 nM to reach the 90% level in [8] (IC90). In addition, the “Log reduction in bacterial burden relative to rifampicin” value in [12] is 3.
As to `COC(=O)c1c(C(F)(F)F)[n+]([O-])c2ccc(N3CCN(c4ccc(F)cc4)CC3)cc2[n+]1[O-]`, the results for the Activity in the data set on J774 [1], in the data set with J774 [2] and with J774 [7] were 60%, 64% and 47%, respectively. For the same compound, the Ratio is 4 in data set [13] and 2.6 in data set [15]. Also, the MIC – broadly, the lowest concentration that inhibits growth of the organism – in [3] turned out to be 1.5 µg/mL (≈ 3.22 µM); in data set [6], 0.375 µg/mL (≈ 0.804 µM); in data set [8] it was 1.6 µM (≈ 0.746 µg/mL). For the same compound, the MBC in data set [14] stood at 4 µg/mL (≈ 8.58 µM). Further, the entries for the “log reduction in bacterial burden” value in data set [4], in data set [9] and in data set [10] were 1.43, 3.86 and 1.41, respectively. Also, the “growth inhibition (GI)” value was >90% in [5] and 78% in data set [11]. In addition, the IC50 in data set [8] is 500 nM. Moreover, the concentration for an effect of 90% (IC90) (usually the concentration needed for an effect of 90%) in data set [8] was determined as 800 nM. Moreover, the “Log reduction in bacterial burden relative to rifampicin” value in [12] is given as 3.
As for `Cc1c(C(=O)/C=C/c2ccccc2)[n+]([O-])c2cc(Cl)ccc2[n+]1[O-]`, the Activity in the data set with J774 [1] was 70%; with J774 [2], 81%; in the data set with J774 [7] it was 26%. Moreover, the results for the “log reduction in bacterial burden” value in data set [4], in data set [9] and in [10] were 2.11, 1.76 and 1.68, respectively. Also, the “growth inhibition (GI)” value in data set [5] is on record as >99%; in data set [11] it was 80%. The same compound showed an MIC in data set [8] of 3.1 µM (≈ 1.06 µg/mL). Further, in [8], 1500 nM corresponded to half-maximal inhibition (IC50). This compound displayed an IC90 in [8] of 1700 nM. Moreover, the “Log reduction in bacterial burden relative to rifampicin” value in [12] is on record as 3.
Regarding `O=C(c1ccco1)c1c(C(F)(F)F)[n+]([O-])c2cc(Cl)c(N3CCOCC3)cc2[n+]1[O-]`, the Activity is recorded as 88% with J774 [1] and 37% in the data set with J774 [7]. The MIC in data set [3] was determined as 2 µg/mL (≈ 4.51 µM); in [6], 0.25 µg/mL (≈ 0.563 µM); in [8] it was 3.1 µM (≈ 1.38 µg/mL). Further, the “log reduction in bacterial burden” value in data set [4] was found to be 1.68; in data set [9], 2.67; in [10], 1.57. Besides, the “growth inhibition (GI)” value was >90% in [5] and 61% in data set [11]. The compound further registered an IC50 in [8] of 1200 nM. For the same compound, in [8], the IC90 worked out at 2100 nM. Besides, the “Log reduction in bacterial burden relative to rifampicin” value in data set [12] is on record as 3.
With `CC(=O)c1c(C(F)(F)F)nc2cc(F)c(N3CCSCC3)cc2[n+]1[O-]`, the Activity turned out to be 70% with J774 [1], 81% in the data set with J774 [2] and 26% in the data set on J774 [7]. Moreover, the MIC was 0.75 µg/mL (≈ 2 µM) in data set [3], > 12 µg/mL in data set [6] and 3.1 µM (≈ 1.16 µg/mL) in data set [8]. The entries for the “log reduction in bacterial burden” value in data set [4], in data set [9] and in data set [10] were 2.17, 1.76 and 1.66, respectively. The entries for the “growth inhibition (GI)” value in data set [5] and in data set [11] were >99% and 51%, respectively. Further, the IC50 in data set [8] turned out to be 1300 nM. Further, the IC90 in data set [8] came out at 1800 nM. The “Log reduction in bacterial burden relative to rifampicin” value in data set [12] was found to be 3.
On to `N[C@@H]1CONC1=O` [CYCLOSERINE], for which, in [8], the MIC was 50 µM (≈ 5.1 µg/mL), half-maximal inhibition (IC50) was put at 20800 nM and the 90% effect level (IC90) was put at 33100 nM.
The corresponding values for `CC[C@@H](CO)NCCN[C@@H](CC)CO` [ETHAMBUTOL] are 6.2 µM (≈ 1.27 µg/mL), 1200 nM and 1800 nM.
In data set [8], `NNC(=O)c1ccncc1` [ISONIAZID] returned an MIC of 0.3 µM (≈ 0.0411 µg/mL), a concentration for half-maximal inhibition (IC50) of 100 nM and an IC90 of 200 nM.
On the same counts, the results for `CCc1nc(N)nc(N)c1-c1ccc(Cl)cc1` [PYRIMETHAMINE] are 50 µM (≈ 12.4 µg/mL), 23600 nM and 36000 nM.
Turning to `CO[C@H]1/C=C/O[C@@]2(C)Oc3c(C)c(O)c4c(O)c(c(/C=N/N5CCN(C)CC5)c(O)c4c3C2=O)NC(=O)/C(C)=C\C=C\[C@H](C)[C@H](O)[C@@H](C)[C@@H](O)[C@@H](C)[C@H](OC(C)=O)[C@@H]1C` [RIFAMPIN], the Activity with J774 [1] was determined as 93%; in the data set on J774 [2], 87%; in the data set on J774 [7], 80%. The MIC came to 0.05 µg/mL (≈ 0.0608 µM) in [3], 0.39 µg/mL (≈ 0.474 µM) in data set [6] and 0.04 µM (≈ 0.0329 µg/mL) in [8]. Besides, the MBC in [14] turned out to be 0.78 µg/mL (≈ 0.948 µM). Moreover, the “log reduction in bacterial burden” value in data set [4] came to 0.48; in [9] it was 2.68; in data set [10], 1.73. The compound further came in with an IC50 in [8] of 20 nM. The same compound yielded a concentration for an effect of 90% (IC90) in data set [8] of 30 nM. Further, the Ratio in [15] was 15.6. Also, the “growth inhibition (GI)” value in data set [11] is recorded as 55%.
